# Experimental data published in paper PMC10823175 (Proceedings of the National Academy of Sciences of the …, 2024).
# Marks after values point to notes of the source that are not given here.
# Legend:
# [1] = tested on: MDA-MB-231, 4T1, MRC-5 cells; assay: Western blot of c-MYC, cyclin D1 and PARP; type: cell-based; details: MDA-MB-231 or 4T1 cancer cells; MG-002, CR-1-31B 100 nM, DXR 0.5 µg/mL; 24 h
# 4T1-526 mammary tumors = assay: 4T1-526 mammary fat pad tumor growth; type: in vivo, BALB/c mice
# eIF4A1 [2] = target: T1, eIF4A1 (Homo sapiens, UniProt P60842); type: binding; details: for RNA template selectivity of compound-induced eIF4A1 clamping: 10 µM, poly (AG)8 vs poly (UC)8 RNA
# How it was run: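 Clamping: 1 mM AMPPNP, ΔmP versus DMSO, n = 3 ±SD. Dissociation: complexes with 1 mM ATP, 30 min RT dark, then 1,000-fold excess unlabeled poly(AG)8, polarization over time; one-phase-decay half-life, 95% CI errors.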
# eIF4A1 [3] = target: T1, eIF4A1; assay: Differential scanning fluorimetry of eIF4A1; type: binding; details: eIF4A1 8 µM, compound 15 µM, 15 µM poly (AG)8, 1 mM AMPPNP
# How it was run: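 His6-eIF4A1 (E. coli BL21(DE3), Ni-NTA then Q-Sepharose) at 8 µM with 15 µM test compound or DMSO. Heated 37 to 75 °C at 1 °C/min; ΔT50 from the unfolding midpoint; n = 3 ±SD.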
# [4] = delivered IV 1 mg/kg; cited from earlier work
# 4T1-526 cells = assay: Cell death of 4T1-526 cells; type: cell-based; details: 72h exposure at IC50 doses
# [5] = Plasma protein binding, mouse; type: in vitro ADME
# [6] = tested on: mRNA translation in 4T1-526 cells; assay: Puromycin incorporation in 4T1-526 cells; type: cell-based; details: read-out: IC50 for inhibition of mRNA translation
# [7] = tested on: cap-dependent (FLuc) translation; assay: In vitro translation in Krebs-2 extracts with bicistronic reporter mRNA; type: biochemical; details: read-out: IC50 toward inhibition of FLuc synthesis from (CAG)-FF/HCV-IRES/Ren mRNA, n = 2 ±SD
# [8] = Plasma protein binding, human; type: in vitro ADME
# T1 sequence (P60842 whole entry): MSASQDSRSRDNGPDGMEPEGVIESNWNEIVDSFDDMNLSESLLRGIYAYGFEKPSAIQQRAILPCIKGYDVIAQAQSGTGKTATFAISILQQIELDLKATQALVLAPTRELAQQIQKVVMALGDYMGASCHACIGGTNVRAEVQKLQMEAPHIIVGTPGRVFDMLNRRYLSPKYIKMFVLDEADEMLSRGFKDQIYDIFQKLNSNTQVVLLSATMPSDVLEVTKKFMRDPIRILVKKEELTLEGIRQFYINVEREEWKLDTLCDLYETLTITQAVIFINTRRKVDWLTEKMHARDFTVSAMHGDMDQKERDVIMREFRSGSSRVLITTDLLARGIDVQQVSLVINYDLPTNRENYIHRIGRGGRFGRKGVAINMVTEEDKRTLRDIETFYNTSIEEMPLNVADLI
Compound,cleavage of PARP [1],"primary tumor response, monotherapy versus combination (4T1-526 mammary tumors; 0.5 mg/kg MG-002 PO, 2.5 mg/kg DXR IP, every 3 d)",RNA template selectivity of compound-induced eIF4A1 clamping (eIF4A1 [2]),transition midpoint temperature shift (ΔT50) (eIF4A1 [3]) [°C],"half-life of complexes, fold less than those formed with MG-002 (eIF4A1 [2]; poly (AG) RNA)",T1/2 (h) [4],cell death (4T1-526 cells),Plasma protein binding (% bound) Mouse [5] [% bound],IC50 [6] [nM],tumor growth after intraperitoneal or intravenous delivery (4T1-526 mammary tumors; intraperitoneal or intravenous delivery),IC50 [7] [nM],Plasma protein binding (% bound) Human [8] [% bound]
"COc1cccc2c1C(=O)c1c(O)c3c(c(O)c1C2=O)C[C@@](O)(C(=O)CO)C[C@@H]3O[C@H]1C[C@H](N)[C@H](O)[C@H](C)O1 [DXR, doxorubicin]",cleavage of PARP was observed,equally responsive,,,,,,,,,,
"CC(/C=C/C(C)=C/[C@@H]1Cc2nc(cs2)[C@@H](C)C[C@@H](N)CC(=O)O[C@@H](C)C/C(C)=C/C=C\C(=O)O1)=C\CN(C)C [PatA, pateamine A]",,,stabilized binding of eIF4A1 to both polypurine and polypyrimidine RNA templates,10,,,,,,,,
COc1cc2c(c(OC)n1)[C@]1(O)[C@H](O)[C@H](CN(C)C)[C@@H](c3ccccc3)[C@]1(c1ccc(C#N)cc1)O2 [eFT226],,,discriminated between poly (AG)8 and poly (UC)8 RNA templates,7,approximately 2.5 fold,10.9^§ h,Significant cell death,73.4 ± 1.1,~8,similarly delayed tumor growth,813 ± 91,79.4 ± 0.3
